Data taken from article PMC4027032 (Journal of the American Chemical Society, 2011).

Columns and labels:
[1] = λirr = 400 nm; cited from earlier work
[2] = target: human cathepsin B in DU145 lysates (Homo sapiens, UniProt P07858); experiment: Cathepsin B activity in DU145 cell lysates, Z-Arg-Arg-AMC; type: biochemical; details: 1 alone; DU145 lysate
Summary of the method: (§1)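 Cathepsin B activity was measured in DU145 or hBMSC cell lysates with fluorogenic Z-Arg-Arg-AMC at 100 μM, run in the dark or after the test compound was irradiated for 10 min with a 250 W tungsten halogen lamp (>395 nm, H2O filter). Activity was plotted against log[inhibitor] and fit to a sigmoidal curve to give IC50, with 100% set by the no-inhibitor control.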

human cathepsin K = target: T1, human cathepsin K (Homo sapiens, UniProt P43235); experiment: Cathepsin K inhibition, fluorogenic substrate Z-Gly-Pro-Arg-AMC; type: biochemical; details: 1 alone; acetate buffer pH 5.5, cat K 20 nM, 1% DMSO
T1 sequence (P43235 115-329): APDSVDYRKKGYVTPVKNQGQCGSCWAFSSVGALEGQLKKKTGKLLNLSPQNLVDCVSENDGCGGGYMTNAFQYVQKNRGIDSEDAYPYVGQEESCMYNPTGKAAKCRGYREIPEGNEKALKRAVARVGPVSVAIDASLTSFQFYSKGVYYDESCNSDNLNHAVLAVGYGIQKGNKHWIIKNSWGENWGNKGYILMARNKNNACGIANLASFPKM
Summary of the method: (§2)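 Human cathepsin K or L at 20 nM in 0.4 M acetate buffer (pH 5.5, 4 mM EDTA, 8 mM DTT, final 1% DMSO). Substrates at 100 μM were Z-Gly-Pro-Arg-AMC for K and Z-Phe-Arg-AMC for L. Reactions were run in the dark or after 10 min irradiation (250 W tungsten halogen lamp, >395 nm, H2O filter). IC50 came from a sigmoidal fit versus log[inhibitor], with 100% set by the no-inhibitor control.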

[3] = target: human cathepsin B in hBMSC lysates (Homo sapiens, UniProt P07858); experiment: Cathepsin B activity in hBMSC lysates, Z-Arg-Arg-AMC; type: biochemical; details: 1 alone; hBMSC lysate
Summary of the method: as §1

human cathepsin B = human cathepsin B (Homo sapiens, UniProt P07858); experiment: Cathepsin B inhibition, fluorogenic substrate Z-Arg-Arg-AMC; type: biochemical; details: 1 alone; acetate buffer pH 6.0, cat B 8 nM, 1% DMSO
Summary of the method: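 Human cathepsin B at 8 nM in 0.4 M acetate buffer (pH 6.0, 4 mM EDTA, 8 mM DTT, final 1% DMSO), with Z-Arg-Arg-AMC at 100 μM. Reactions were run in the dark or after 10 min irradiation of the test compound (250 W tungsten halogen lamp, >395 nm, H2O filter). IC50 came from a sigmoidal fit of activity versus log[inhibitor], with 100% set by the no-inhibitor control.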

human cathepsin L = human cathepsin L (Homo sapiens, UniProt P07711); experiment: Cathepsin L inhibition, fluorogenic substrate Z-Phe-Arg-AMC; type: biochemical; details: 1 alone; acetate buffer pH 5.5, cat L 20 nM, 1% DMSO
Summary of the method: as §2

papain = target: T2, papain (Carica papaya, UniProt P00784); experiment: Papain inhibition, chromogenic substrate BAPNA; type: biochemical; details: inhibitor 1 alone; papain 650 nM, phosphate buffer pH 6.5, 11% DMSO
T2 sequence (P00784 134-345): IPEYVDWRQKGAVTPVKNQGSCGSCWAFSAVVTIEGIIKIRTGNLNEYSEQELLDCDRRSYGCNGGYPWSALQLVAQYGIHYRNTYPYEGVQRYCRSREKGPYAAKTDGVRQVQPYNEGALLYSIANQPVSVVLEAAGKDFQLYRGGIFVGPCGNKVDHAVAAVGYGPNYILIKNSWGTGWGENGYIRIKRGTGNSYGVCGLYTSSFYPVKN

Chain of human cathepsin L (P07711 114-333): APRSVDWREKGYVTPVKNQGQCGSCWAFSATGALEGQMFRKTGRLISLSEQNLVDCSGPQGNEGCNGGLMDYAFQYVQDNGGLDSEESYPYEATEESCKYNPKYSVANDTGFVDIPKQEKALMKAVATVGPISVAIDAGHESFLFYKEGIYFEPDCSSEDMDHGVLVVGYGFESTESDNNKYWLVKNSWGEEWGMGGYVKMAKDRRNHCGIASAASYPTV

Row | Compound | overall photoaquation quantum yield ΦR→P [1] | IC50 [2] | IC50 (human cathepsin K) | IC50 [3] | IC50 (human cathepsin B) | IC50 (human cathepsin L) | IC50 (papain)
1 | CC#N.CC#N.[Cl-].[Cl-].[Ru+2].c1ccc(-c2ccccn2)nc1.c1ccc(-c2ccccn2)nc1 [cis-[Ru(bpy)2(MeCN)2]Cl2] | 0.21 |  |  |  |  |  | 
2 | CC(=O)N[C@@H](Cc1ccccc1)C(=O)NCC#N [compound 1, Ac-Phe-NHCH2CN, reference compound] |  | 182 µM | 12 µM | 183 µM | 133 µM | 72 µM | 0.638 µM
